How the values were obtained:
Format in all cases: functional
A549 = assay: Cytotoxicity against human A549 cells incubated for 72 hrs by MTT assay; conditions: A549, 72 h
Summary of the method: (§1)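 MTT assay. Cells seeded at 5 × 10³/well and grown 24 h at 37 °C, 5% CO₂. Compounds added at several concentrations in triplicate wells, with 0.1% DMSO control, for 72 h. MTT then added for 4 h, formazan dissolved in DMSO, and absorbance read at 570 nm. GI₅₀ by Logit method; three experiments.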

MDA-MB-435 = assay: Cytotoxicity against human MDA-MB-435 cells incubated for 72 hrs by MTT assay; conditions: MDA-MB-435, 72 h; summary of the method: as §1
HCT-116 = assay: Cytotoxicity against human HCT116 cells incubated for 72 hrs by MTT assay; conditions: HCT-116, 72 h; summary of the method: as §1

| Structure (SMILES) | GI50 (A549) [µM] | GI50 (MDA-MB-435) [µM] | GI50 (HCT-116) [µM] |
| --- | --- | --- | --- |
| CN1c2cc(Cl)ccc2C(=O)N2CCc3c([nH]c4ccccc34)C21 (stereo unspecified) | > 200 | > 200 | > 200 |
| Cc1ccc2c(c1)c1c(n2C(=O)c2ccc(Cl)cc2)C2N(CC1)C(=O)c1ccccc1N2C (stereo unspecified) | > 200 | 1.14 | 11.4 |
| COc1ccc2[nH]c3c(c2c1)CCN1C(=O)c2cc([N+](=O)[O-])ccc2N(C)C31 (stereo unspecified) | > 200 | > 200 | 0.15 |
| COc1ccc2c(c1)c1c(n2C(=O)c2ccc(Cl)cc2)C2N(CC1)C(=O)c1ccccc1N2C (stereo unspecified) | 87.2 | 11.8 | 71 |
| COc1cccc2c1C(=O)N1CCc3c([nH]c4ccccc34)C1N2C (stereo unspecified) | 128 | 22.3 | 19.7 |
| COc1ccc2[nH]c3c(c2c1)CCN1C(=O)c2cc(Cl)ccc2N(C)C31 (stereo unspecified) | 13 | 2 | 0.004 |
| CN1c2ccc(I)cc2C(=O)N2CCc3c([nH]c4ccccc34)C21 (stereo unspecified) | > 200 | 2.94 | > 200 |
| CN1c2ccccc2C(=O)N2CCc3c(n(C(=O)c4ccc(Cl)cc4)c4ccc(Cl)cc34)C21 (stereo unspecified) | > 200 | 72.7 | > 200 |
| CN1c2cccc(F)c2C(=O)N2CCc3c([nH]c4ccccc34)C21 (stereo unspecified) | 200 | 42.6 | > 200 |
| CN1c2ccccc2C(=O)N2CCc3c([nH]c4ccc([N+](=O)[O-])cc34)C21 (stereo unspecified) | > 200 | > 200 | > 200 |
| CN1c2ccccc2C(=O)N2CCc3c([nH]c4c([N+](=O)[O-])cc([N+](=O)[O-])cc34)C21 (stereo unspecified) | > 200 | 0.16 | > 200 |
| CN1c2ccccc2C(=O)N2CCc3c([nH]c4ccc(OCc5ccccc5)cc34)C21 (stereo unspecified) | > 200 | 41.2 | > 200 |
| COc1ccc2[nH]c3c(c2c1)CCN1C(=O)c2cc(F)ccc2NC31 (stereo unspecified) | 60.1 | 18.5 | 26.7 |
| COc1ccc2[nH]c3c(c2c1)CCN1C(=O)c2cc(F)ccc2N(C)C31 (stereo unspecified) | 200 | < 0.003 | 0.78 |
| CN1c2ccccc2C(=O)N2CCc3c([nH]c4ccc(Br)cc34)C21 (stereo unspecified) | > 200 | 37.6 | > 200 |
| CN1c2ccccc2CN2CCc3c(n(C(=O)c4ccc(Cl)cc4)c4ccccc34)C21 (stereo unspecified) | > 200 | 96 | > 200 |
| COc1cc2c(cc1OC)N(C)C1c3[nH]c4ccccc4c3CCN1C2=O (stereo unspecified) | > 200 | 8.97 | > 200 |
| COc1ccc2c(c1)C(=O)N1CCc3c([nH]c4ccccc34)C1N2C (stereo unspecified) | 0.94 | 0.29 | 1.25 |
| COc1ccc2c(c1)C(=O)N1CCc3c(n(C(=O)c4ccc(Cl)cc4)c4ccccc34)C1N2C (stereo unspecified) | > 200 | 184 | 88.7 |
| O=C1c2cc(F)ccc2NC2c3[nH]c4ccccc4c3CCN12 (stereo unspecified) | > 200 | > 200 | > 200 |
| CN1c2ccccc2C(=S)N2CCc3c(n(C(=O)c4ccc(Cl)cc4)c4ccccc34)C21 (stereo unspecified) | > 200 | > 200 | > 200 |
| O=c1c2cc(F)ccc2nc2n1CCc1c-2[nH]c2ccccc12 | 47.2 | 15.9 | 20 |
| CCOc1ccc2[nH]c3c(c2c1)CCN1C(=O)c2ccccc2N(C)C31 (stereo unspecified) | > 200 | 5.93 | 19.2 |
| CN1c2ccc(Br)cc2C(=O)N2CCc3c([nH]c4ccccc34)C21 (stereo unspecified) | 14.5 | 1.5 | 14.1 |
| O=C1c2ccccc2OC2c3[nH]c4ccccc4c3CCN12 (stereo unspecified) | 2.4 | 3.13 | 3.03 |
| CN1c2ccccc2C(=O)N2CCc3c([nH]c4ccc(F)cc34)C21 (stereo unspecified) | 6.85 | 27.4 | 8.56 |

| Structure (SMILES) | GI50 (A549) [µM] | GI50 (MDA-MB-435) [µM] | GI50 (HCT-116) [µM] |
| --- | --- | --- | --- |
| CN1c2ccccc2C(=O)N2CCc3c([nH]c4ccc(OCC5CO5)cc34)C21 (stereo unspecified) | 48.9 | 0.61 | 2.98 |
| C#CCOc1ccc2[nH]c3c(c2c1)CCN1C(=O)c2ccccc2N(C)C31 (stereo unspecified) | > 200 | 4.39 | 14 |
| CN1c2ccc([N+](=O)[O-])cc2C(=O)N2CCc3c([nH]c4ccccc34)C21 (stereo unspecified) | > 200 | > 200 | > 200 |
| CN1c2ccccc2C(=O)N2CCc3c(n(C(=O)c4ccc(Cl)cc4)c4ccc(Br)cc34)C21 (stereo unspecified) | 22.5 | 38.7 | 19.7 |
| C#CCN(CC#C)c1ccc2c(c1)C(=O)N1CCc3c([nH]c4ccccc34)C1N2C (stereo unspecified) | > 200 | 2.03 | 0.21 |
| COc1ccc2c(c1)C(=O)N1CCc3c([nH]c4ccc(O)cc34)C1N2C (stereo unspecified) | 1.6 | 0.66 | 0.07 |
| CN1c2cccc(Cl)c2C(=O)N2CCc3c([nH]c4ccccc34)C21 (stereo unspecified) | 5.65 | 1.43 | 4.56 |
| COc1ccc2c(c1)N(C)C1c3[nH]c4ccccc4c3CCN1C2=O (stereo unspecified) | > 200 | > 200 | > 200 |
| CC(=O)Nc1ccc2c(c1)C(=O)N1CCc3c([nH]c4ccccc34)C1N2C (stereo unspecified) | > 200 | 59.1 | 70.5 |
| Cc1ccc2c(c1)C(=O)N1CCc3c([nH]c4ccccc34)C1N2C (stereo unspecified) | 32.2 | 0.32 | 0.61 |
| Cc1cccc2c1C(=O)N1CCc3c([nH]c4ccccc34)C1N2C (stereo unspecified) | 14.3 | 20.2 | 13.1 |
| COc1ccc2[nH]c3c(c2c1)CCn1c-3nc2ccc(F)cc2c1=O | > 200 | > 200 | 138 |
| CC[C@@]1(O)C(=O)OCc2c1cc1n(c2=O)Cc2cc3c(CN(C)C)c(O)ccc3nc2-1 [TOPOTECAN] | 3.96 | 0.034 | 0.4 |
| CN1c2ccccc2C(=O)N2CCc3c([nH]c4ccc(OC(=O)C5CC5)cc34)C21 (stereo unspecified) | 1.9 | 0.08 | 0.01 |
| CN1c2ccccc2C(=O)N2CCc3c([nH]c4ccc(I)cc34)C21 (stereo unspecified) | 11.4 | 0.26 | 0.78 |
| CN1c2ccc(N3CCC3)cc2C(=O)N2CCc3c([nH]c4ccccc34)C21 (stereo unspecified) | > 200 | 0.2 | 3.85 |
| COc1ccc2[nH]c3c(c2c1)CCN1C(=O)c2ccccc2N(C)C31 (stereo unspecified) | > 200 | 8.97 | > 200 |
| CN1c2ccccc2C(=O)N2CCc3c([nH]c4ccc(Cl)cc34)C21 (stereo unspecified) | > 200 | > 200 | > 200 |
| CN1c2ccc(Br)cc2C(=O)N2CCc3c(n(C(=O)c4ccc(Cl)cc4)c4ccccc34)C21 (stereo unspecified) | > 200 | 8.72 | 39.7 |
| CCCOc1ccc2[nH]c3c(c2c1)CCN1C(=O)c2ccccc2N(C)C31 (stereo unspecified) | > 200 | 3.07 | 8.05 |
| COc1ccc2[nH]c3c(c2c1)CCN1C(=O)c2c(OC)cccc2N(C)C31 (stereo unspecified) | 98 | 21 | 42 |
| CN1c2ccccc2C(=O)N2CCc3c(n(C(=O)c4ccc(Cl)cc4)c4ccc(O)cc34)C21 (stereo unspecified) | 26.6 | < 0.002 | 0.05 |
| CN1c2ccccc2CN2CCc3c([nH]c4ccccc34)C21 (stereo unspecified) | > 200 | 16.2 | > 200 |
| CCc1c2c(nc3ccc(OC(=O)N4CCC(N5CCCCC5)CC4)cc13)-c1cc3c(c(=O)n1C2)COC(=O)[C@]3(O)CC [IRINOTECAN] | 5 | 12.2 | 7.1 |
| CN1c2ccc(NC(=O)C3CC3)cc2C(=O)N2CCc3c([nH]c4ccccc34)C21 (stereo unspecified) | > 200 | > 200 | 187 |
| COc1ccc2[nH]c3c(c2c1)CCN1C(=S)c2ccccc2N(C)C31 (stereo unspecified) | 106 | 3.69 | 21.4 |
